SMILES strings stand for the structures.

Assay [1] concerns Mus musculus. The experiment in a line: Hypoglycemic activity in fasted po dosed streptozotocin-induced diabetic ddY mouse assessed as decrease in blood glucose level after 6 hrs by glucose oxidase method. The format is functional. As to conditions: for ED50: read-out: ID50 (the source's name). The procedure, abridged: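 Male ddY mice given streptozotocin 150 mg/kg iv in saline via tail vein, used 1 or 4 weeks later; fasting glucose >150 mg/dl after 13–14 h fast. Graded doses. Percent fall computed from glucose before and after dosing versus 85 mg/dl normal mean. ID50 with 95% confidence limits from dose-inhibition curves; 7–12 mice per point, mean ± SEM.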

Assay [2] deals with Mus musculus. The experiment in a line: Hypoglycemic activity in fasted alloxan monohydrate-induced diabetic ddY mouse assessed as decrease in blood glucose level at 50 mg/kg, ip after 6 hrs by glucose oxidase method. The format is functional. The arrangement: scale not given: the % may be the effect or the level left. As to conditions: route intraperitoneal. In outline: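 Male ddY mice given alloxan monohydrate 90 mg/kg iv bolus in saline via tail vein, used 1 or 4 weeks later; fasting glucose >150 mg/dl after 13–14 h fast. Dosed 50 mg/kg ip; saline control. Glucose oxidase read-out. Percent fall = (A − B)/(A − 85) × 100, A and B being glucose before and 6 h after injection. Means ± SEM, n = 5–10.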

The subject of assay [3] is Mus musculus. The experiment in a line: Effect on blood glucose level in fasted ddY mouse at 50 mg/kg, ip after 6 hrs by glucose oxidase method. Details: dose 50 mg/kg. The format is functional, organism-based. The procedure, abridged: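 Non-diabetic male ddY mice, 7–8 weeks of age (33–41 g), fasted; 50 mg/kg given ip. Blood glucose measured by glucose oxidase on a glucose analyzer.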

The test system of the next assay is Pancreas. As to the kind of experiment: Stimulation of immunoreactive insulin release in perfused Wistar rat pancreas at 1 mg/ml for 10 mins by radioimmunoassay. The format is functional. In outline:
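Male Wistar rat pancreas (6–7 weeks) perfused via celiac artery with KRB pH 7.4, 0.5% BSA, 2% dextran, 2.8 mM glucose basal, 95% O2/5% CO2. Stimulated with 16.7 mM glucose ± 1 mg/ml test agent for 10 min. Portal vein effluent insulin measured by radioimmunoassay. n = 7.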

`CC1=C(CC[C@H](C)CO[C@@H]2O[C@H](CO)[C@@H](O)[C@H](O)[C@H]2O)O[C@H]2C[C@H]3[C@@H]4CC[C@@H]5C[C@@H](O[C@@H]6O[C@H](CO)[C@H](O)[C@H](O)[C@H]6O[C@@H]6O[C@H](CO)[C@@H](O)[C@H](O)[C@H]6O)CC[C@]5(C)[C@H]4CC[C@]3(C)[C@@H]12` [PSEUDOPROTOTIMOSAPONIN AIII]: the results for the Activity entry in the assay on Mus musculus [1] and in the assay on Mus musculus [2] were “Dose-dependent effect” and 82.8%, respectively. Moreover, the ED50 in the assay with Mus musculus [1] amounted to 4.33 mg/kg.
As to `C[C@H]1CC[C@@]2(OC1)O[C@H]1C[C@H]3[C@@H]4CC[C@@H]5C[C@@H](O[C@@H]6O[C@H](CO)[C@H](O)[C@H](O)[C@H]6O[C@@H]6O[C@H](CO)[C@@H](O)[C@H](O)[C@H]6O)CC[C@]5(C)[C@H]4CC[C@]3(C)[C@H]1[C@@H]2C` [TIMOSAPONIN AIII], the Activity in the assay with Mus musculus [2] is recorded as 64.5%.
For the compound `C[C@@H](CCC1(O)O[C@H]2C[C@H]3[C@@H]4CC[C@@H]5C[C@@H](O[C@@H]6O[C@H](CO)[C@H](O)[C@H](O)[C@H]6O[C@@H]6O[C@H](CO)[C@@H](O)[C@H](O)[C@H]6O)CC[C@]5(C)[C@H]4CC[C@]3(C)[C@H]2[C@@H]1C)CO[C@@H]1O[C@H](CO)[C@@H](O)[C@H](O)[C@H]1O` (stereo partly specified) [PROTOTIMOSAPONIN AIII], the Activity entry with Mus musculus [3] is “Dose-dependent effect”; in the assay on Mus musculus [1], “Dose-dependent effect”; with Pancreas it was 59.7 ng/mL; in the assay on Mus musculus [2], 73.4%. In the assay with Mus musculus [1], the ED50 turned out to be 6.62 mg/kg.
With `COc1ccc(Cl)cc1C(=O)NCCc1ccc(S(=O)(=O)NC(=O)NC2CCCCC2)cc1` [GLYBURIDE], in the assay with Mus musculus [1], the Activity result was “Dose-dependent effect” and the ED50 was 0.33 mg/kg.

Values taken from ChEMBL document CHEMBL1147346, “Isolation of pseudoprototimosaponin AIII from rhizomes of Anemarrhena asphodeloides and its hypoglycemic activity in streptozotocin-induced diabetic mice” (1993).
